According to ChEMBL document CHEMBL1629427, “Synthesis and structure-activity relationship of 3-O-acylated (-)-epigallocatechins as 5α-reductase inhibitors” (Eur J Med Chem, 2010):
Calls of active or inactive are those of the source. The calls are words filed in the database; no cut-off is given here.

Target: not listed separately
Test: Inhibition of rat liver microsomal Steroid 5-alpha-reductase after 30 mins by scintillation counting
Details: not given
Outline: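 Rat liver microsomes containing both type 1 and type 2 5α-reductase. [³H]T and [³H]DHT spots were separated by TLC, cut out and extracted with ethyl acetate, then counted by liquid scintillation.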

`CCCCCCCCCCCCCC(=O)O[C@@H]1Cc2c(O)cc(O)cc2O[C@@H]1c1cc(O)c(O)c(O)c1` and `CCCCCCCCCCCCCCCC(=O)O[C@@H]1Cc2c(O)cc(O)cc2O[C@@H]1c1cc(O)c(O)c(O)c1` are within 1.5-fold of each other in IC50: 600 nM for the first, 530 nM for the second.

`CCCCCCC/C=C/C(=O)O[C@@H]1Cc2c(O)cc(O)cc2O[C@@H]1c1cc(O)c(O)c(O)c1` and `CCCCCCCCCC(=O)O[C@@H]1Cc2c(O)cc(O)cc2O[C@@H]1c1cc(O)c(O)c(O)c1` are within 1.5-fold of each other in IC50: 2470 nM for the first, 2940 nM for the second.

Compared with `O=C(O[C@@H]1Cc2c(O)cc(O)cc2O[C@@H]1c1cc(O)c(O)c(O)c1)c1cc(O)c(O)c(O)c1` [EPIGALOCATECHIN GALLATE], `O=C(O[C@@H]1Cc2c(O)cc(O)cc2O[C@@H]1c1cc(O)c(O)c(O)c1)c1ccc(Cl)cc1` is 3.9-fold lower in IC50: 6290 nM for the first, 1600 nM for the second.

First: CCCCCCCC/C=C\CCCCCCCC(=O)O[C@@H]1Cc2c(O)cc(O)cc2O[C@@H]1c1cc(O)c(O)c(O)c1
Second: CCCCCC/C=C\CCCCCCCC(=O)O[C@@H]1Cc2c(O)cc(O)cc2O[C@@H]1c1cc(O)c(O)c(O)c1
The IC50 of the first is 1.5-fold higher: 740 nM for the first, 480 nM for the second. The second is the more potent here.

First: CC1=C(/C=C/C(C)=C/C=C/C(C)=C/C(=O)O[C@@H]2Cc3c(O)cc(O)cc3O[C@@H]2c2cc(O)c(O)c(O)c2)C(C)(C)CCC1
Second: CC(C)=CCC/C(C)=C/C(=O)O[C@@H]1Cc2c(O)cc(O)cc2O[C@@H]1c1cc(O)c(O)c(O)c1
The IC50 of the first is 2.9-fold lower: 760 nM for the first, 2240 nM for the second.

`CCCCCCCCCCCCCCCCCC(=O)O[C@@H]1Cc2c(O)cc(O)cc2O[C@@H]1c1cc(O)c(O)c(O)c1` and `CCCCCCCCCCCC(=O)O[C@@H]1Cc2c(O)cc(O)cc2O[C@@H]1c1cc(O)c(O)c(O)c1` are within 1.5-fold of each other in IC50: 730 nM for the first, 770 nM for the second.

`Cc1ccc(C(=O)O[C@@H]2Cc3c(O)cc(O)cc3O[C@@H]2c2cc(O)c(O)c(O)c2)cc1` and `CC(C)(C)C1CCC(C(=O)O[C@@H]2Cc3c(O)cc(O)cc3O[C@@H]2c2cc(O)c(O)c(O)c2)CC1` (some centres not stated) are within 1.5-fold of each other in IC50: 1320 nM for the first, 1190 nM for the second.

`CC/C=C\C/C=C\C/C=C\CCCCCCCC(=O)O[C@@H]1Cc2c(O)cc(O)cc2O[C@@H]1c1cc(O)c(O)c(O)c1` showed an IC50 of 780 nM.

Test system: PC-3
Test: Anticancer activity against human PC3 cells xenografted in sc dosed SCID mouse assessed as inhibition of tumor growth at 20 mg/kg, ip qd for 14 days
Format: functional
Details: not given
Outline: (§1)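 PC-3 xenografts in SCID mice; calipers tracked tumor volume once palpable, and dosing began at an average volume of ~50–100 mm³. Groups of 5 mice received one intraperitoneal dose daily for 14 days, formulated in 15% PEG 400, 5% EtOH and 80% H₂O, alongside a vehicle-only group. Tumor size and body weight were recorded every two days for 28 days; tumor size given as mean ± S.E.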

For `O=C(O[C@@H]1Cc2c(O)cc(O)cc2O[C@@H]1c1cc(O)c(O)c(O)c1)c1cc(O)c(O)c(O)c1` [EPIGALOCATECHIN GALLATE], the inhibition was “inactive”.

Same assay, conditions: PC-3, sc, 336 h, route subcutaneous

Compound `CCCCCC/C=C\CCCCCCCC(=O)O[C@@H]1Cc2c(O)cc(O)cc2O[C@@H]1c1cc(O)c(O)c(O)c1` has an inhibition in vivo at 20 mg/kg of 38%.

Test system: PC-3
Test: Anticancer activity against human PC3 cells xenografted in sc dosed SCID mouse assessed as inhibition of tumor growth at 80 mg/kg, ip qd for 14 days
Format: functional
Details: PC-3, sc, 336 h
Outline: as §1

`O=C(O[C@@H]1Cc2c(O)cc(O)cc2O[C@@H]1c1cc(O)c(O)c(O)c1)c1cc(O)c(O)c(O)c1` [EPIGALOCATECHIN GALLATE] showed an inhibition in vivo at 80 mg/kg of 32%.

Species on record: Rattus norvegicus
Test: Inhibition of rat liver microsomal Steroid 5-alpha-reductase at 5 uM after 30 mins by scintillation counting
Details: not given
Outline: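 Rat liver microsomal 5α-reductase (types 1 and 2) was incubated with 35 nM [³H]testosterone, 1.0 mM NADPH, 1 mM DTT and 40 mM potassium phosphate pH 6.5. Steroids were separated by TLC and the spots extracted with ethyl acetate for scintillation counting. Percent inhibition was taken at a single fixed test concentration.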

Going from `CCCCCCCCCCCCCCCCCCCCCC(=O)O[C@@H]1Cc2c(O)cc(O)cc2O[C@@H]1c1cc(O)c(O)c(O)c1` to `CCCCCCCCCCCCCCCCCCCC(=O)O[C@@H]1Cc2c(O)cc(O)cc2O[C@@H]1c1cc(O)c(O)c(O)c1`, the inhibition rises from 28.3% to 47.9%.

First: CCCC(=O)O[C@@H]1Cc2c(O)cc(O)cc2O[C@@H]1c1cc(O)c(O)c(O)c1
Second: CCCCCC(=O)O[C@@H]1Cc2c(O)cc(O)cc2O[C@@H]1c1cc(O)c(O)c(O)c1
The inhibition of the first is lower: 35% for the first, 46% for the second.

Compared with `C/C=C(\C)C(=O)O[C@@H]1Cc2c(O)cc(O)cc2O[C@@H]1c1cc(O)c(O)c(O)c1`, `CC(=O)O[C@@H]1Cc2c(O)cc(O)cc2O[C@@H]1c1cc(O)c(O)c(O)c1` is lower in inhibition: 29.1% for the first, 3% for the second.

Compared with `COc1cc(OC)c2c(c1)O[C@H](c1cc(OC)c(OC)c(OC)c1)[C@H](OC(=O)c1cc(OC)c(OC)c(OC)c1)C2`, `CC(=O)Oc1cc(OC(C)=O)c2c(c1)O[C@H](c1cc(OC(C)=O)c(OC(C)=O)c(OC(C)=O)c1)[C@H](OC(=O)c1cc(OC(C)=O)c(OC(C)=O)c(OC(C)=O)c1)C2` is lower in inhibition: 8.4% for the first, 0.5% for the second.

Compared with `C#CCCCC(=O)O[C@@H]1Cc2c(O)cc(O)cc2O[C@@H]1c1cc(O)c(O)c(O)c1`, `CCCCCCCC(=O)O[C@@H]1Cc2c(O)cc(O)cc2O[C@@H]1c1cc(O)c(O)c(O)c1` is higher in inhibition: 48.8% for the first, 49.3% for the second.

Going from `Cc1ccc(NC(=O)O[C@@H]2Cc3c(O)cc(O)cc3O[C@@H]2c2cc(O)c(O)c(O)c2)cc1` to `O=C(Nc1ccc(Cl)cc1)O[C@@H]1Cc2c(O)cc(O)cc2O[C@@H]1c1cc(O)c(O)c(O)c1`, the inhibition rises from 0.8% to 19.1%.

Compared with `O=C(Nc1ccc2ccccc2c1)O[C@@H]1Cc2c(O)cc(O)cc2O[C@@H]1c1cc(O)c(O)c(O)c1`, `CC(C)=CC(=O)O[C@@H]1Cc2c(O)cc(O)cc2O[C@@H]1c1cc(O)c(O)c(O)c1` is higher in inhibition: 28.7% for the first, 36% for the second.
